The EternaBench riboswitch data

Test system: MS2 coat protein
Experiment: apparent Kd, MS2 coat protein; higher = weaker binding; RNA-MaP array; FMN 200 µM where present
Procedure, shortened: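 Two titrations, one without ligand and one with constant ligand, were run with SNAP-549-labelled MS2 coat protein from 0.7 or 1.5 nM, doubling to 3 µM. The targets were designs transcribed by stalled E. coli RNA polymerase on Illumina sequencing-chip clusters, in 100 mM Tris-HCl pH 7.5, 80 mM KCl, 4 mM MgCl2, BSA, DTT, yeast tRNA and Tween-20. The apparent Kd is the median of filtered per-cluster binding-curve fits, with green signal normalised to red-channel RNA signal and control-cluster median Fmax.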

[1] = designed as: OFF switch for flavin mononucleotide, no ligand
[2] = ligand present: flavin mononucleotide, designed as: OFF switch for flavin mononucleotide
[3] = designed as: ON switch for flavin mononucleotide, no ligand
[4] = ligand present: flavin mononucleotide, designed as: ON switch for flavin mononucleotide

Sequence	apparent Kd [1] [nM]	apparent Kd [2] [nM]	apparent Kd [3] [nM]	apparent Kd [4] [nM]
GGGCAACAUGAGGAUCACCCAUGUGAGGAUAUGGGCCCGGGCCCGAAAGGGCCCGGGCCCAGAAGGCACAGCCC	17.9	17.1		
CAGCAAUGUGAGAAGGCUGCUCCGAUAAGGAGCAGAGGAUAUUACAUGAGGAUCACCCAUGUAUGAACCAAUAGCUGAAAUAAA	6.01	28.3		
AACCGACAUGAGGAUCACCCAUGUCAGGAUAUGGACUGACACCGAAAGGGUGGCGGAACCAGAAGGGACUGGGC	36.3	96.5		
CCGAAUAUGCAGGAUAUCGUAUCGGAAACGAUACGAGAAGGGUAAACAUGAGGAUCACCCAUGUUCCUUAACGG	20.6	22.2		
GGCGGCGGACAAGGAUAUAAGACGCGGACCAAAUUAGAAGGUGUCAUCUGGCAAUGCGAAAGCAGACAUGAGGAUCACCCAUGU			78.9	72.7
AAAUUGCUAGAGGAUAUCGGAUAGGAUCUAUUGCGAGAAGGUUGGACAUGAGGAUCACCCAUGUUCUGUUGGGA	25.8	25.8		
AGUCGGAGCAGAGGAUAUACAUGAGGAUCACCCAUGUAAUAUGAUCUAGCCUGGAAACAGGCAAUGUAGAAGGCUGCUCCGACA	90.3	709		
AGCGCUACGGAAUCAAGGGCAGGCAGAAGGAGCACAUGAGGAUCACCCAUGUGAUCCAGGGAUGGCUAGGAUAUGCGCGCCACG	26.4	26.5		
UCAUGAAGGAUAGGAUAUGGACAUGAGGAUCACCCAUGUACAUGGGAAUGAAUACUGAAUUUGUACUAGAAGGGUUACAUAAAU	56.4	37		
GCUGACGAUGUAGGAUAUCUCGACGAUAAGUCGAGAGAAGGACAUGAGGAUCACCCAUGUAUCUCAACGUCAGCGAGGAAACUC	16.4	20.4		
AAAAAGCGAGGAUAUGCAUAAGGACCCGGGAGGGAAAUCAAACAUGAGGAUCACCCAUGUAGAAGGCGCAAAAA	16.1	23.3		
CGCUGGUGACAGCAUCCAUCAAAACAUGAGGAUCACCCAUGUAGAAGGCUGUACGGUUACCGUACAGAGGAUAUACAAUGAUGU	16	27.2		
UAAUCUCAGAUAGGAUAUAUAGGAUGAUUUAAGACUGAACAUGAGGAUCACCCAUGUGAUUAUCUGUAGAAGGAUCAAUGACCC			389	348
CAUGUCCUCACAGGAUAUGCACCACUUUGUGGUGCAGAAGGGUGAAUACAUGAGGAUCACCCAUGUGGACAUGAUAUAUUUAAU			1140	72.2
GUAGCAUACCGAGGAUAUUCUUACCGGAAACGGACAUGAGGAUCACCCAUGUGGCGAAAGCCUUUGGAGAAGGCGGAAUGCUAC			12.4	12.4
UGGUACAUCGGAGGAUAUCGUGUGUAAACAUGAGGAUCACCCAUGUCAUACGAGAGUAUGUAGAUCGAGAAGGCCGAUGUACCU			16.7	16.2
GCUGUAAGAGGAUAUACAUGGUAUUGACUGGCACCGGUUAGACAUGAGGAUCACCCAUGUAGAAGGCUUGUAUG	86.3	248		
AAUUCGGCAGGAUAUACAUGAGGAUCACCCAUGUAAAUUUUUCGUUUAACUUGAAUGUGUAGAAGGGCCAUUUA		22.6		
UGUUGUUCAGGAUAUGAUGUGUUAUACAUGAGGAUCACCCAUGUGGGUCCUGAUUUGGCGUCAGAAGGGAAUGUUG	116	200		
AUUUUGUCAGGAUAUGAUUAGUAGGACGAGAGUGCUACUACUUAGAAGGGACAUGAGGAUCACCCAUGUAUUCC	17.8	22.2		
CCGGCCGCCGUGAGGAUAUGCCCGCGCGCCCGCGGGCAGAAGGCACAUGAGGAUCACCCAUGUCCUGCGGUCCC	20.1	119		
ACAUGAGGAUCACCCAUGUAGAAUGAAGAAGGUGGAUACUUGUGACUCACCCAUGUACAUAGGACUAAGGAUAUUCUAAUAAUU			25.1	23
UGGUGUGAGCUAUCACAUGACUGGGAGGAUAUGACAUGAGGAUCACCCAUGUGGGAUCUAAAUUGUCAGAAGGCUCGAUCUGGG	750	208		
AACGACUUAGGAUAUACAUGAGGAUCACCCAUGUUCAAAUCGUGGGUCAGGUGAGAAGGUAGAAGGAAGUCACU	33.6	93.7		
CCACGGUAUGUAGGAUAUGCAUAGCAUUGCUAUGCAGAAGGACAUGAGGAUCACCCAUGUAUGUAUUCCAUACUAAUCCCGUGG	5.5	5.69		
GUGUACAGAGGAUAUACAUGAGCUAGGAAACUAGCAAACUCACAUGAGGAUCACCCAUGUAGAAGGCUGUACAC	264	54.7		
ACAUGCAUAGCGAUAUGAUCGAGAGAUCAUGUCGCUAAAGUUAGAAGGACAUGAGGAUCACCCAUGUAGGAUAUGGGUGCAUGA			641	48.7
AUCCAGGUAACAUGAGGAUCACCCAUGUUCCUUCGCUCUGGCGAGGAUAUGAAGGGAUUGUCCCAUCAGAAGGCGCAUGGGUGC			46.7	57.5

Sequence	apparent Kd [1] [nM]	apparent Kd [2] [nM]	apparent Kd [3] [nM]	apparent Kd [4] [nM]
GCCUAGACUAGGCCCACGGCAUCACAGGAUAUGCCAAUCACAUGAGGAUCACCCAUGUCAACUCCGCAGAAGGGUGAUAUCGUG			235	14.3
UGAAUAAUGUUAGGAUAUACAUGAGGAAUCCUCGUAGAAGGAACAUGACAUGAGGAUCACCCAUGUAGCGCUCAGAAGAGCGCA			140	135
CGGUCUUGCAACUAUUUGUUUCACAUGAGGAUCACCCAUGUCAGAAGGAGGUGCGUCUAUUAGACCUAGGAUAUGACGUGUAAG	15.5	26		
AUUUCGUUAGCAGGAUAUGGACAGGCCUGUCCGUAUUGAGUCAGUAACAUGAGGAUCACCCAUGUCCAGAAGGGCUCGAAGUUA	8.15	15.8		
GUACCUUAUGAGAAGGCGAUCAUUAAACAUGAUCGAGGAUAUCAUGAAAACAUGAGGAUCACCCAUGUAUGGGUAUUAUGGUAC			33.6	16.4
CACGGUGAUGUAGGAUAUACGCUGGAAUACAGCGUAGAAGGACAUGAGGAUCACCCAUGUAGAGUGUCUCCAAAUAACACCGUG	43	293		
UUACUAUUGCAGAAGGCUAAAUAAUAUAUAAAUGGAGGAUAUGCAACAUGAGGAUCACCCAUGUUUCACCCAUAUGAGGAUCAC	7.7	9.14		
ACUAUACGAGGAUAUACUGUCGGGCCUCGGACAUACAUACGACAUGAGGAUCACCCAUGUAGAAGGCGUUUACU	30.4	68.4		
AUCAGCUUGACAGGAUAUACAUGUCAGCGAAAGCUGACUAUCUUAAUAACAUGAGGAUCACCCAUGUAGAAGGGUCGAGCUGAU	16.9	26.4		
GUGGCAUACCGAGGAUAUUCAUAUAAUAAAUAAACAUGAGGAUCACCCAUGUGGCGAAAGCCUUGGGAGAAGGCGGAAUGCUAC			574	38.2
CAGGUAGACUGAGGAUAUACAGACCUAGUCUAUCUAGGUCAAUUAACCACAUGAGGAUCACCCAUGUAGAAGGCAGUCUGCCUG	15.9	21.4		
GUAGCAUACAGAGGAUAUUCAAACCACAAAAGUGGACAUGAGGAUCACCCAUGUGGCGAAAGCCGGGAGAAGGCUGAAUGCUAC			15.9	14.3
AAGUCGAGCGUGAGGAUAUCGUCCGGACGACCGAACGAGAAGGCACAUGAGGAUCACCCAUGUGAUUCAGCUCA	19	70.5		
GUUAGCUCGUGAGGAUAUACAACACUGCUUCGGCAGUGUAUUAAGAUCACAUGAGGAUCACCCAUGUAGAAGGCACGAGCUGAU	12.8	256		
ACUAAACGAGGAUAUACUGACAGGCCUCAGGCAUACAUCAAACAUGAGGAUCACCCAUGUAGAAGGCGUAAACU	32.8	32.8		
ACGUAACGGUGCGCGAGUGGACGGAGAAGGCAGACAUGAGGAUCACCCAUGUGAGCCUGCUAUUCUGAGGAUAUCCGUCCGCAC	38.9	254		
GAUAUAGAGCAGGAUAUCUUAGAUAUGUAAUAAAGAGAAGGGCUCACAUGAGGAUCACCCAUGUGGUCCUAGAU	18.5	113		
AAUAUUUUUUGAGGAUAUUCAUACACUGUAUACGGAGAAGGCAAACAAUCAUGAGGACAUGAGGAUCACCCAUGUUGUGACCAU			20.1	12.8
AAGGCCUAUUCCAGGACUAUCGUACUAGAAGGGUGACCUGACAUGAGGAUCACCCAUGUACGGGCACAGGAUAUAGAUGAAAGG			50.1	11.3
GGUGGUGUCCGAGGAUAUCGUUAGGCGUUGUUGCGAGAAGGCGGACAUGAGGAUCACCCAUGUUUGAUAAAAGAGGAGGUUGUG	86.1	130		
GGACGUCAGAUUAACAUGAGGAUCACCCAUGUCUUUUGACAUGAGGAUAUGGAAGGUAAUUCCUUCCAGAAGGCAUGGACGUCC			1020	114
GCACGGCAUGUAGGAUAUGCAUAGCAUUGCUAUGCAGAAGGACAUGAGGAUCACCCAUGUAUGUAUUCCAUACAUUUCCCGUGC	5.5	7.65		
CUUUUGUGAGGAUAUCAGUAGUAAAUAAAUAAAAUAACUACUGAGAAGGCACAUGAGGAUCACCCAUGUUCCUC	35.8	223		
GCUCCCGGUGUCAGGAUAUAGAGUUGGAAACGCCACUAGAAGGGACAUGAGGAUCACCCAUGUCAAGUUCGCUC	14.8	14.9		
UUUAUGUGAGGAUAUCAGUAGUAAAAAAAUAAAAUUACUACUGAGAAGGCACAUGAGGAUCACCCAUGUCCUUC	18.6	20		
GUAGCUAUUAUUAUACAUGAGGAUCACCCAUGUUACAUGUGUAAGGAUAUUGAAGUUUUUAUAAUCAAGAAGGUACUAUGCUAC			16.8	9.2
CUAAAAGUCGAGGAUAUGCACCGGCUUUCUGACGCAGAAGGCGACACAUGAGGAUCACCCAUGUCGGUACGCGA	13.7	15.8		
